Test results reported in ChEMBL document CHEMBL4371033, “Highly Potent and Selective Plasmin Inhibitors Based on the Sunflower Trypsin Inhibitor-1 Scaffold Attenuate Fibrinolysis in Plasma” (J Med Chem, 2019).
Residues, ends and D or L forms follow the SMILES beside them.

Experiments:
Prothrombin = Prothrombin (Homo sapiens, UniProt P00734); test: Inhibition of human thrombin using Ac-ATPR-pNA as substrate after 30 mins relative to untreated control
[1] = target: Tissue-type plasminogen activator (Homo sapiens, UniProt P00750); test: Inhibition of tPA (unknown origin) using Z-Pyr-Gly-Arg-MCA as substrate after 30 mins relative to untreated control
Chain of Tissue-type plasminogen activator (P00750 whole entry): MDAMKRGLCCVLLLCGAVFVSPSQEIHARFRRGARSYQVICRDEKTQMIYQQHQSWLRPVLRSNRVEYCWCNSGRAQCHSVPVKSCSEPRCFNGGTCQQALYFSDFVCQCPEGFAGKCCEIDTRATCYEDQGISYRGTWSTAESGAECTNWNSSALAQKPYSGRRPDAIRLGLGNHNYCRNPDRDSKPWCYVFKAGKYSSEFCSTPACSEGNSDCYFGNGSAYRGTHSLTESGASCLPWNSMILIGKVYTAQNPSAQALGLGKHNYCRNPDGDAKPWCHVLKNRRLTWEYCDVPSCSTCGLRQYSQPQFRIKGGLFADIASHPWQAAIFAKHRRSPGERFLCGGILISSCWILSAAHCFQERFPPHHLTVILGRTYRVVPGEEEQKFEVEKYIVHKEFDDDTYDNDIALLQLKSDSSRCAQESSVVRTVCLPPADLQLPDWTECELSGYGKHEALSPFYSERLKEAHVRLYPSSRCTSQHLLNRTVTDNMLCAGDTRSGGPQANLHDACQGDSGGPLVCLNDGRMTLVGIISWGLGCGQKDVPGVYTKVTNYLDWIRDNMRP

Plasminogen [2] = target: T1, Plasminogen (Homo sapiens, UniProt P00747); test: Inhibition of human plasmin using Ac-RM(O2)YR-pNA as substrate after 30 mins
T1 sequence (P00747 97-580 limits assumed): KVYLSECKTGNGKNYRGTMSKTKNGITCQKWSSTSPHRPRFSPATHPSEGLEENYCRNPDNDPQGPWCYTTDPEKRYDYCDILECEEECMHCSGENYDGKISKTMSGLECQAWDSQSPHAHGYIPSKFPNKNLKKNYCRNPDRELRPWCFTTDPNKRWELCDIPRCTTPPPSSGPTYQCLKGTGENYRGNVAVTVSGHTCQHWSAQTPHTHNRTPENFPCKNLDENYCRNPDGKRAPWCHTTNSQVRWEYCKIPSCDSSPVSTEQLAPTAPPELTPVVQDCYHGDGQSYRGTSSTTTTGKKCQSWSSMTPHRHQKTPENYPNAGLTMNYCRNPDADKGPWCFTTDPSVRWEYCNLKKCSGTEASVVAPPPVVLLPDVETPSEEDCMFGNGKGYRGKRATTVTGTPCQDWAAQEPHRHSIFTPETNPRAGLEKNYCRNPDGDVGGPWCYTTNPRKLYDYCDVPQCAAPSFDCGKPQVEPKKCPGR
T1 sequence (P00747 581-810 limits assumed): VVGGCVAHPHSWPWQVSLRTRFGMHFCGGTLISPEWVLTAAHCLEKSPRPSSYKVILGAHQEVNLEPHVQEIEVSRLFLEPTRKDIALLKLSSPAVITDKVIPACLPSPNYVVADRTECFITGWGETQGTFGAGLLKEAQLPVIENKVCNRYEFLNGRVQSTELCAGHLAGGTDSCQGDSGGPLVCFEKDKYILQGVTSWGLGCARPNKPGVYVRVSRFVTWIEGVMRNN

Cathepsin G = target: T2, Cathepsin G (Homo sapiens, UniProt P08311); test: Inhibition of human cathepsin G using Suc-AAPF-MCA as substrate after 30 mins
T2 sequence (P08311 whole entry): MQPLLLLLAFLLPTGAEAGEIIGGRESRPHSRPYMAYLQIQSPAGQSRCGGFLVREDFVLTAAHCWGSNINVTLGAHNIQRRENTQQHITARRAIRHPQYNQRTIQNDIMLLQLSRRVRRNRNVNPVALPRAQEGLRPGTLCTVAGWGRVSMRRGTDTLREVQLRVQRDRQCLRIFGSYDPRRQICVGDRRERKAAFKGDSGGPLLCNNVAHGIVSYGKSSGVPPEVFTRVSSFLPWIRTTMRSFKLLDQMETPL

Homo sapiens [3] = species on record: Homo sapiens; test: Selectivity index, ratio of IC50 for inhibition of tPA (unknown origin) to IC50 for Inhibition of human plasmin
Coagulation factor XII = target: T3, Coagulation factor XII (Homo sapiens, UniProt P00748); test: Inhibition of activated beta-factor 12 (unknown origin) using Ac-QRFR-pNA as substrate after 30 mins relative to untreated control
T3 sequence (P00748 whole entry): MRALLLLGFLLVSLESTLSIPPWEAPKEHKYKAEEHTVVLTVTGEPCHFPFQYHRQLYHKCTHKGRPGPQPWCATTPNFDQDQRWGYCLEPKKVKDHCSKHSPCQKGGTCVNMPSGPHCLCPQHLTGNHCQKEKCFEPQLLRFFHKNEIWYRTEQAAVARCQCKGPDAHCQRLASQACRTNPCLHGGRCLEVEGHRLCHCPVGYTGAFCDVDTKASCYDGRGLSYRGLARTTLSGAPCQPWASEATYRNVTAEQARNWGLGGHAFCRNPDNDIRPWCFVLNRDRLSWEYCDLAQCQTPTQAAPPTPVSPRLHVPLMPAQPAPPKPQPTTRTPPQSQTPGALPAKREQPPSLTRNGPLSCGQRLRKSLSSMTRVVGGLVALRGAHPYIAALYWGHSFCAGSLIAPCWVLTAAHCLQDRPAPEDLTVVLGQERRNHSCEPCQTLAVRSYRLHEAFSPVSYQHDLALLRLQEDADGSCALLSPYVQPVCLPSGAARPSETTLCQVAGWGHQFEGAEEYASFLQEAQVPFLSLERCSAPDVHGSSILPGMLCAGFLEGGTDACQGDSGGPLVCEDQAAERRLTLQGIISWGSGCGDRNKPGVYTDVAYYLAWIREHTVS

Homo sapiens [4] = species on record: Homo sapiens; test: Selectivity index, ratio of IC50 for inhibition of activated factor 10 (unknown origin) to IC50 for Inhibition of human plasmin
Homo sapiens [5] = species on record: Homo sapiens; test: Selectivity index, ratio of IC50 for inhibition of activated beta-factor 11 (unknown origin) to IC50 for Inhibition of human plasmin
Coagulation factor XI = Coagulation factor XI (Homo sapiens, UniProt P03951); test: Inhibition of activated beta-factor 11 (unknown origin) using Bz-FVRpNA as substrate after 30 mins relative to untreated control
Chain of Coagulation factor XI (P03951 19-387 limits assumed): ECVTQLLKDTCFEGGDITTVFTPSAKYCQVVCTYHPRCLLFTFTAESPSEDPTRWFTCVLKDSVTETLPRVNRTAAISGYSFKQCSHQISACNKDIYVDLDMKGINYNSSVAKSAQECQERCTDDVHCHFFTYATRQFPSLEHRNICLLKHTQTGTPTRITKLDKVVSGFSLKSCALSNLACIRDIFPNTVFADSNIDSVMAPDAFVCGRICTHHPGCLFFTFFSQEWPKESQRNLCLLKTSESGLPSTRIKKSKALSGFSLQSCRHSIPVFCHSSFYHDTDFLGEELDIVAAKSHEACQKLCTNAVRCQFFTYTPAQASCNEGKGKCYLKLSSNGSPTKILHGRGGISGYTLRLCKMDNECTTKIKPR
Chain of Coagulation factor XI (P03951 388-625 limits assumed): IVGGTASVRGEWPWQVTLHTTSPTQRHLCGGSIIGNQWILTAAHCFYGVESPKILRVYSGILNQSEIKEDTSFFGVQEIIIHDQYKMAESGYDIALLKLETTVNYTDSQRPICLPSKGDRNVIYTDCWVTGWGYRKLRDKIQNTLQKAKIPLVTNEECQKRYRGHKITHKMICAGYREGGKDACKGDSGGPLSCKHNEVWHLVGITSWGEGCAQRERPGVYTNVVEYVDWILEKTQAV

Plasminogen [6] = target: T1, Plasminogen; test: Inhibition of human plasmin assessed as dissociation rate constant using Ac-RM(O2)YR-pNA as substrate after 30 mins
Outline: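 koff from the Baici and Gyger-Marazzi method: the lag phase before steady-state hydrolysis was compared between protease/inhibitor preincubated and substrate plus inhibitor added together. Human plasmin in 100 mM Tris pH 8.0, 100 mM NaCl, 0.005% Triton X-100, pNA substrate read at 405 nm.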

Homo sapiens [7] = species on record: Homo sapiens; test: Selectivity index, ratio of IC50 for inhibition of human thrombin to IC50 for Inhibition of human plasmin
Homo sapiens [8] = species on record: Homo sapiens; test: Selectivity index, ratio of IC50 for inhibition of plasma KLK (unknown origin) to IC50 for Inhibition of human plasmin
Coagulation factor X = Coagulation factor X (Homo sapiens, UniProt P00742); test: Inhibition of activated factor 10 (unknown origin) using Ac-QRSR-pNA as substrate after 30 mins relative to untreated control
Chain of Coagulation factor X (P00742 41-179 limits assumed): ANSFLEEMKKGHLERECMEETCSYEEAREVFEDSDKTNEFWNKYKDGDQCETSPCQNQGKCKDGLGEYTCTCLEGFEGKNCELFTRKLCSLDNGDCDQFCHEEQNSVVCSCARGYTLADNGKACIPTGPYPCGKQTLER
Chain of Coagulation factor X (P00742 235-488 limits assumed): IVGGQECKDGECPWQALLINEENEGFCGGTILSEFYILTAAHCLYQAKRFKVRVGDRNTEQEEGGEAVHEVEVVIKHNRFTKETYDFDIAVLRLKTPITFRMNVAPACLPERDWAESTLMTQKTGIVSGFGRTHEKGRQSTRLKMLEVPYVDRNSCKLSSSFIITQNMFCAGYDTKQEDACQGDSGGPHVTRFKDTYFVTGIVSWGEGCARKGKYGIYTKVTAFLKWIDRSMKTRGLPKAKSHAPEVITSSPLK

Plasminogen [9] = target: T1, Plasminogen; test: Inhibition of human plasmin assessed as association rate constant using Ac-RM(O2)YR-pNA as substrate after 30 mins
[10] = target: T4, Suppressor of tumorigenicity 14 protein (Homo sapiens, UniProt Q9Y5Y6); test: Inhibition of matriptase (unknown origin) using Boc-QAR-MCA as substrate after 30 mins relative to untreated control
T4 sequence (Q9Y5Y6 whole entry): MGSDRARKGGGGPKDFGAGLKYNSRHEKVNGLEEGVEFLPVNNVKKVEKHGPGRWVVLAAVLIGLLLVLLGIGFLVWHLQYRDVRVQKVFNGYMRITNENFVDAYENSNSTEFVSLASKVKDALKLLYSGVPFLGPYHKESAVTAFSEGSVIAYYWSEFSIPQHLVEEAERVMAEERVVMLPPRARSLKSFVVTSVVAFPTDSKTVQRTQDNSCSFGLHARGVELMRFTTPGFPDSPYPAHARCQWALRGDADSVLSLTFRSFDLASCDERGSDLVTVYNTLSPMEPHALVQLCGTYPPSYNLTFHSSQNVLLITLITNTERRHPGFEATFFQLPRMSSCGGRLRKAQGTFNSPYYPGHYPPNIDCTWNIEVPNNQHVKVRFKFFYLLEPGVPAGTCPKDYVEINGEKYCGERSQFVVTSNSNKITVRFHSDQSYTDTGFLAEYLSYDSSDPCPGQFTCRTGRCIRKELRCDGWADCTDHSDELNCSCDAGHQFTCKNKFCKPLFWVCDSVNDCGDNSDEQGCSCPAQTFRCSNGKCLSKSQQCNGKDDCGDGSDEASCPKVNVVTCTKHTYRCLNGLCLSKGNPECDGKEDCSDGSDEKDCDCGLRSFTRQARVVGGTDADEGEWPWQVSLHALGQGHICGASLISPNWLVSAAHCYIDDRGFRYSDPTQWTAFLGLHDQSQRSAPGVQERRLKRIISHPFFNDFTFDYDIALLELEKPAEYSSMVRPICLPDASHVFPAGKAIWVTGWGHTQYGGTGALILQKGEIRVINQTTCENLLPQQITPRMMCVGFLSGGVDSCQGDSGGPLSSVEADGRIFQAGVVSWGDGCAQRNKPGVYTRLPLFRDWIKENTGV

Coagulation factor IX = Coagulation factor IX (Homo sapiens, UniProt P00740); test: Inhibition of activated beta-factor 9 (unknown origin) using Boc-QGR-MCA as substrate after 30 mins relative to untreated control
Chain of Coagulation factor IX (P00740 47-191 limits assumed): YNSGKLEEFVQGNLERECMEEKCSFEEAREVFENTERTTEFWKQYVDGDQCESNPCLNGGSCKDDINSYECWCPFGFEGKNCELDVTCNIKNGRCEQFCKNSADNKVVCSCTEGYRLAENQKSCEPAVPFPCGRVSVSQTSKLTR
Chain of Coagulation factor IX (P00740 227-461 limits assumed): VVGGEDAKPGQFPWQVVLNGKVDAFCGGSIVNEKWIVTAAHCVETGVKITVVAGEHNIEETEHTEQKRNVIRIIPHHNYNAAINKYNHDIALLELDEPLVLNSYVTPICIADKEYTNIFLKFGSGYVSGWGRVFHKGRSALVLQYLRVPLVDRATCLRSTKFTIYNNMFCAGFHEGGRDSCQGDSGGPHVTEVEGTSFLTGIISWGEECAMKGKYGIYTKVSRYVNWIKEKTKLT

[11] = target: Urokinase-type plasminogen activator (Homo sapiens, UniProt P00749); test: Inhibition of uPA (unknown origin) using Z-Pyr-Gly-Arg-MCA as substrate after 30 mins relative to untreated control

CC[C@H](C)[C@@H]1NC(=O)[C@@H]2CCCN2C(=O)[C@@H]2CCCN2C(=O)[C@H](CCCCN)NC(=O)[C@H](CO)NC(=O)[C@H](CCCCN)NC(=O)[C@H](Cc2ccc(O)cc2)NC(=O)[C@@H]2CSSC[C@H](NC1=O)C(=O)N[C@@H](Cc1ccccc1)C(=O)N1CCC[C@H]1C(=O)N[C@@H](CC(=O)O)C(=O)NCC(=O)N[C@@H](CCCNC(=N)N)C(=O)N2 (HELM PEPTIDE1{C.F.P.D.G.R.C.Y.K.S.K.P.P.I}$PEPTIDE1,PEPTIDE1,1:R3-7:R3|PEPTIDE1,PEPTIDE1,1:R1-14:R2$$$V2.0)
Ki (Prothrombin): > 50 µM
Ki [1]: > 50 µM
Ki (Plasminogen [2]): 0.051 nM
Ki (Cathepsin G): 29 µM
Ratio IC50 (Homo sapiens [3]): > 1e+06
Ki (Coagulation factor XII): > 50 µM
Ratio IC50 (Homo sapiens [4]): > 1e+06
Ratio IC50 (Homo sapiens [5]): > 1e+06
Ki (Coagulation factor XI): > 50 µM
K (Plasminogen [6]): 9.9 ×10⁻⁴ /s
Ratio IC50 (Homo sapiens [7]): > 1e+06
Ratio IC50 (Homo sapiens [8]): > 1e+06
Ki (Coagulation factor X): > 50 µM
K (Plasminogen [9]): 1.9 ×10⁷ /M/s
Ki [10]: > 50 µM
Ki (Coagulation factor IX): > 50 µM
Ki [11]: > 50 µM
